Test results taken from ChEMBL document CHEMBL4024747, “Design, Synthesis, and Biological Activities of Vibsanin B Derivatives: A New Class of HSP90 C-Terminal Inhibitors” (J Med Chem, 2017).
Calls of active or inactive are those of the source. The calls are words filed in the database; no cut-off is given here.

Key:
MCF7 = assay: Antiproliferative activity against human MCF7 cells assessed as reduction in cell viability after 48 hrs by MTT assay; format: functional, cell-based; conditions: MCF7, 48 h
MDA-MB-468 = assay: Antiproliferative activity against human MDA-MB-468 cells assessed as reduction in cell viability after 48 hrs by MTT assay; format: functional, cell-based; conditions: MDA-MB-468, 48 h
SK-BR-3 = assay: Antiproliferative activity against human SKBR3 cells assessed as reduction in cell viability after 48 hrs by MTT assay; format: functional, cell-based; conditions: SK-BR-3, 48 h
[1] = molecular target: Heat shock protein HSP 90-beta (Homo sapiens) (UniProt P08238); assay: Inhibition of recombinant human Biotin-labeled N-terminal His/Avi-tagged HSP90beta C-terminal domain (527 to 724 residues) expressed in Escherichia coli interaction with GST-tagged Cyp40 at 1 to 100 uM after 30 mins by Alphascreen assay
Procedure, shortened: (§1)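 AlphaScreen assay: biotin-labelled HSP90β C-terminus (aa 527–724) mixed with GST-Cyp40 and compound (1–100 μM; novobiocin 500 μM) for 30 min at room temperature. Glutathione acceptor beads added for 30 min, then streptavidin donor beads for 10 min. Excitation at 680 nm, emission read at 520–620 nm; percent activity calculated against enzyme and background wells.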

[2] = molecular target: Heat shock protein HSP 90-alpha (Homo sapiens) (UniProt P07900); assay: Inhibition of FITC-geldanamycin binding to human FLAG-tagged HSP90alpha N-terminal domain
[3] = molecular target: Heat shock protein HSP 90-beta (Homo sapiens) (UniProt P08238); assay: Inhibition of FITC-geldanamycin binding to human FLAG-tagged HSP90beta N-terminal domain
SMMC-7721 = assay: Antiproliferative activity against human SMMC7721 cells assessed as reduction in cell viability after 48 hrs by MTT assay; format: functional, cell-based; conditions: SMMC-7721, 48 h
A549 = assay: Antiproliferative activity against human A549 cells assessed as reduction in cell viability after 48 hrs by MTT assay; format: functional, cell-based; conditions: A549, 48 h
HL-60 = assay: Antiproliferative activity against human HL60 cells assessed as reduction in cell viability after 48 hrs by MTT assay; format: functional, cell-based; conditions: HL-60, 48 h
SW480 = assay: Antiproliferative activity against human SW480 cells assessed as reduction in cell viability after 48 hrs by MTT assay; format: functional, cell-based; conditions: SW480, 48 h
Oryctolagus cuniculus = species on record: Oryctolagus cuniculus; assay: Inhibition of HSP90 in rabbit reticulocyte lysate assessed as decrease in HSP90-dependant refolding of firefly luciferase at 10 uM after 30 mins by luciferase gene based assay
Procedure, shortened: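 Firefly luciferase heat-denatured at 41 °C for 10 min, then added with rabbit reticulocyte lysate to compounds at 10 μM. Renaturation at room temperature for 3 h; luciferin substrate added and luminescence read. Refolding expressed relative to DMSO; novobiocin at 500 μM as reference. Three independent experiments.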

HepG2 = assay: Antiproliferative activity against human HepG2 cells assessed as reduction in cell viability after 48 hrs by MTT assay; format: functional, cell-based; conditions: HepG2, 48 h
AGS = assay: Antiproliferative activity against human AGS cells assessed as reduction in cell viability after 48 hrs by MTT assay; format: functional, cell-based
Huh-7 = assay: Antiproliferative activity against human HuH7 cells assessed as reduction in cell viability after 48 hrs by MTT assay; format: functional, cell-based; conditions: Huh-7, 48 h
HeLa = assay: Antiproliferative activity against human HeLa cells assessed as reduction in cell viability after 48 hrs by MTT assay; format: functional, cell-based
BT-474 [4] = assay: Antiproliferative activity against human BT474 cells assessed as reduction in cell viability after 48 hrs by MTT assay; format: functional, cell-based; conditions: BT-474, 48 h
BEAS-2B = assay: Cytotoxicity against human BEAS2B cells assessed as reduction in cell viability after 48 hrs by MTT assay; format: cell-based
Danio rerio = species on record: Danio rerio; assay: Toxicity in 3 days post fertilized zebrafish embryo assessed as changes in embryonic phenotypes at 4 to 16 uM after 12 hrs; conditions: in vivo
[5] = molecular target: Heat shock protein HSP 90-beta (Homo sapiens) (UniProt P08238); assay: Inhibition of recombinant human Biotin-labeled N-terminal His/Avi-tagged HSP90beta C-terminal domain (527 to 724 residues) expressed in Escherichia coli interaction with GST-tagged Cyp40 at 100 uM after 30 mins by Alphascreen assay; procedure, shortened: as §1
[6] = molecular target: T1, Heat shock protein HSP90 (Homo sapiens) (UniProt P07900+P08238); assay: Inhibition of HSP90 in human BT474 cells assessed as decrease in c-Raf protein expression at 1.25 to 5 uM after 24 hrs by Western blot analysis; format: cell-based
[7] = molecular target: T1, Heat shock protein HSP90 (Homo sapiens); assay: Inhibition of HSP90 in human BT474 cells assessed as decrease in Her2 protein expression at 1.25 to 5 uM after 24 hrs by Western blot analysis; format: cell-based
Procedure, shortened: (§2)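 BT474 cells lysed directly in 2× Laemmli buffer; proteins resolved on 12% acrylamide gel and transferred to PVDF. Blocked overnight at 4 °C in 5% skim milk, then probed 1 h at room temperature with antibodies to HER2, pAkt, CDK4, HSP90, HSP70 and HSP27. Chemiluminescent detection with β-actin as loading control; run in triplicate.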

[8] = molecular target: T1, Heat shock protein HSP90 (Homo sapiens); assay: Inhibition of HSP90 in human BT474 cells assessed as decrease in p-Akt expression at 1.25 to 5 uM after 24 hrs by Western blot analysis; format: cell-based; procedure, shortened: as §2
[9] = molecular target: T1, Heat shock protein HSP90 (Homo sapiens); assay: Inhibition of HSP90 in human BT474 cells assessed as decrease in CDK4 protein expression at 1.25 to 5 uM after 24 hrs by Western blot analysis; format: cell-based; procedure, shortened: as §2
[10] = molecular target: T1, Heat shock protein HSP90 (Homo sapiens); assay: Inhibition of HSP90 in human BT474 cells assessed as induction of HSP70 expression at 1.25 to 5 uM after 24 hrs by Western blot analysis; format: cell-based; procedure, shortened: as §2
[11] = molecular target: T1, Heat shock protein HSP90 (Homo sapiens); assay: Inhibition of HSP90 in human BT474 cells assessed as induction of HSP27 expression at 1.25 to 5 uM after 24 hrs by Western blot analysis; format: cell-based; procedure, shortened: as §2
BT-474 [12] = assay: Cell cycle arrest in human BT474 cells assessed as accumulation at subG1 phase at 2.5 uM after 16 hrs by propidium iodide-staining based FACS analysis (reference value: 0.81%); format: functional
BT-474 [13] = assay: Cell cycle arrest in human BT474 cells assessed as accumulation at G0/G1 phase at 2.5 uM after 16 hrs by propidium iodide-staining based FACS analysis (reference value: 74.88%); format: functional
BT-474 [14] = assay: Cell cycle arrest in human BT474 cells assessed as accumulation at S phase at 2.5 uM after 16 hrs by propidium iodide-staining based FACS analysis (reference value: 8.52%); format: functional
BT-474 [15] = assay: Cell cycle arrest in human BT474 cells assessed as accumulation at G2/M phase at 2.5 uM after 16 hrs by propidium iodide-staining based FACS analysis (reference value: 15.79%); format: functional
BT-474 [16] = assay: Cell cycle arrest in human BT474 cells assessed as accumulation at subG1 phase at 5 uM after 16 hrs by propidium iodide-staining based FACS analysis (reference value: 0.81%); format: functional
BT-474 [17] = assay: Cell cycle arrest in human BT474 cells assessed as accumulation at G0/G1 phase at 5 uM after 16 hrs by propidium iodide-staining based FACS analysis (reference value: 74.88%); format: functional
BT-474 [18] = assay: Cell cycle arrest in human BT474 cells assessed as accumulation at S phase at 5 uM after 16 hrs by propidium iodide-staining based FACS analysis (reference value: 8.52%); format: functional
BT-474 [19] = assay: Cell cycle arrest in human BT474 cells assessed as accumulation at G2/M phase at 5 uM after 16 hrs by propidium iodide-staining based FACS analysis (reference value: 15.79%); format: functional
[20] = Half life of compound in toluene at 110 degreeC by HPLC analysis; format: physicochemical
Procedure, shortened: (§3)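 Thermostability in toluene at 110 °C or 60 °C followed by HPLC; half-life estimated.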

[21] = Drug metabolism in deionized water assessed as compound decomposition at 100 degreeC after 10 mins by HPLC analysis relative to control; format: physicochemical; conditions: read-out: Drug metabolism
Procedure, shortened: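 Thermostability determined by HPLC after heating in deionized water at 100 °C for 10 min; decomposition recorded in percent.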

[22] = Stability of compound in pH 7.4 PBS at 37 degreeC after 12 hrs by HPLC analysis; format: physicochemical; conditions: buffer, pH 7.4, 12 h
Procedure, shortened: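 Solution stability determined by HPLC after incubation in PBS pH 7.4 at 37 °C for 12 h.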

[23] = Stability of compound in DMSO at 4 degreeC after 4 weeks HPLC analysis; format: physicochemical; conditions: 672 h
[24] = Half life of compound in toluene at 60 degreeC by HPLC analysis; format: physicochemical; procedure, shortened: as §3
[25] = molecular target: Luciferin 4-monooxygenase (Photinus pyralis) (UniProt P08659); assay: Inhibition of firefly luciferase activity using luciferin substrate at 10 uM after 30 mins by luminescence assay
Sequence of Luciferin 4-monooxygenase (Photinus pyralis) (P08659 whole entry): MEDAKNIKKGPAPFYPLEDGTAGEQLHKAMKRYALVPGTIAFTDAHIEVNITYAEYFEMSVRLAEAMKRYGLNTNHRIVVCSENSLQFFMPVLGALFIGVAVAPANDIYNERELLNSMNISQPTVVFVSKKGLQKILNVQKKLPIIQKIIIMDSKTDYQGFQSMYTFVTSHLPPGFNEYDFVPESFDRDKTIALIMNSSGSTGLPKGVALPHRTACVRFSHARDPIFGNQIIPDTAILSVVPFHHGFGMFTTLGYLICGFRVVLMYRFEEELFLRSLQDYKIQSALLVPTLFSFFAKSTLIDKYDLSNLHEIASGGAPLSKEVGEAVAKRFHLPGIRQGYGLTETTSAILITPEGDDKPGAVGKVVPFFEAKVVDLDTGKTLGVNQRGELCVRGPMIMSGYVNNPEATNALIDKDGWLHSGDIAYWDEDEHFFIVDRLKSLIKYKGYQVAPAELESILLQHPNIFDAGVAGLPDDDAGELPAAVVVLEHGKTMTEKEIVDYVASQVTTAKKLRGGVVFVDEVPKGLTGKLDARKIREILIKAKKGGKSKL

Sequence of Heat shock protein HSP 90-beta (Homo sapiens) (P08238 whole entry, the tested form may be a part): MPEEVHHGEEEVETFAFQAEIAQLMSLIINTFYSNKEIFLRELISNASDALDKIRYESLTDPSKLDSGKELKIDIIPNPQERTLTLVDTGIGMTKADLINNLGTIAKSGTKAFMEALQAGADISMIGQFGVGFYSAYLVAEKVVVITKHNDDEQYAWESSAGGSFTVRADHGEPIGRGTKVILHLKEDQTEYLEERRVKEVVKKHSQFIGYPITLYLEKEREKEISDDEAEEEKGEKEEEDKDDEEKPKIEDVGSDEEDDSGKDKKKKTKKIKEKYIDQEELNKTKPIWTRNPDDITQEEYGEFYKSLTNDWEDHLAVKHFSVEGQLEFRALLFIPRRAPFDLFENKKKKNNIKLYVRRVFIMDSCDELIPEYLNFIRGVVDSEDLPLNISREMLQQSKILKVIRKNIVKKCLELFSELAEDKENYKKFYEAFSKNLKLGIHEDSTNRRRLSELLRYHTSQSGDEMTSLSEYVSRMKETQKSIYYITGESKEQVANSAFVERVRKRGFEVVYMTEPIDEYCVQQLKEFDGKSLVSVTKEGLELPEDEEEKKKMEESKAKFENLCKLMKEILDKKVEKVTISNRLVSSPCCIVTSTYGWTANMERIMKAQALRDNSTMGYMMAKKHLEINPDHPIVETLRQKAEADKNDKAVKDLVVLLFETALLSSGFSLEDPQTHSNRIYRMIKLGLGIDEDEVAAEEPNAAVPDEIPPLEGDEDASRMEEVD

## CC(C)=CCC[C@]1(C)/C=C/[C@@H](OC(=O)C=C(C)C)[C@](C)(O)/C=C/C(=O)/C(CN2CCN(C)CC2)=C\C1
MCF7
  IC50: 550 nM
MDA-MB-468
  IC50: 760 nM
SK-BR-3
  IC50: 1120 nM
[1]
  inhibition: Active
[2]
  inhibition: inactive
[3]
  inhibition: inactive
SMMC-7721
  IC50: 2940 nM
A549
  IC50: 940 nM
HL-60
  IC50: 840 nM
SW480
  IC50: 800 nM
Oryctolagus cuniculus
  inhibition: Active
HepG2
  IC50: 2260 nM
AGS
  IC50: 860 nM
Huh-7
  IC50: 860 nM
HeLa
  IC50: 590 nM
BT-474 [4]
  IC50: 2640 nM
BEAS-2B
  IC50: 2840 nM
Danio rerio
  Activity: Non-Toxic
[5]
  inhibition: Active
[6]
  inhibition: Active
[7]
  inhibition: Active
[8]
  inhibition: Active
[9]
  inhibition: Active
[10]
  inhibition: Active
[11]
  inhibition: Active
BT-474 [12]
  Activity: 2.03%
BT-474 [13]
  Activity: 73.18%
BT-474 [14]
  Activity: 5.3%
BT-474 [15]
  Activity: 19.49%
BT-474 [16]
  Activity: 4.18%
BT-474 [17]
  Activity: 61.89%
BT-474 [18]
  Activity: 8.33%
BT-474 [19]
  Activity: 25.6%
[20]
  half-life: 5 min
[21]
  degraded at 10 min: 2.3%
[22]
  Stability: Stable
[23]
  Stability: Stable
[24]
  half-life: 20 min
[25]
  inhibition: inactive
